Most compounds without a hit are left out; they make up all but 12% or so of the library.
CHOP inhibitor: inhibitors of CHOP induction in ER stress response | CHO-K1 CHOP-promoter luciferase, tunicamycin-induced, 15-18 h | inhibition, % at 10 µM | actives 3.8% (n = 220,000) | AID 2732;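 active means compounds that reduced the stress-induced luciferase reporter signal by more than about 70% of percent inhibition, limit read from the data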
Autophagy mod: alters autophagy in cells | actives 0.98% (n = 190,000) | MEF GFP-LC3 puncta imaging; test concentration mostly 10 µM | calls only at 10 µM (by protocol);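 active means percentage of spot-positive cells more than 3 SD above its plate mean, without a fluorescence outlier flag or 80% toxicity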
L major viab: inhibitors of Leishmania major promastigote growth | Leishmania major promastigotes, resazurin fluorescence viability | inhibition, % at 10 µM | actives 9% (n = 200,000) | AID 1063; in the data active means inhibition above about 50%;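 further: promastigotes grown with compound for 44 hours at 28 °C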
MT stabilize HCS: microtubule stabilization, imaging screen. HeLa tubulin immunostaining HCS, 24 h; share of cells brighter than vehicle mean+2SD. % tubulin-high responders, % at 10 µM. actives 0.83% (n = 200,000);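 active means plate Z-score above 3 for both tubulin-high and condensed-nucleus cell shares, with cell loss under 80%, at 10 µM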;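 further: anti alpha tubulin signal scored within the nucleus-defined area of each cell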
bCat nuc transl: modulators of beta-catenin nuclear translocation; HeLa beta-catenin nuclear translocation, immunofluorescence imaging; nuclear translocation activity, % at 5 µM; actives 0.3% (n = 190,000);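 active means nuclear translocation activity above 50% at 5 µM, with a well cell count of 50 or more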;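 further: per-cell ratio of nuclear to cytoplasmic median beta-catenin stain intensity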
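System: Human HeLa cells, endogenous beta-catenin | Compound dosing: 5 µM primary, 0.02–20 µM confirmation | Timing: 24 h compound exposure at 37°C, 5% CO2 | Measured by: Fluorescence imaging of beta-catenin antibody stain plus DAPI | Read-out basis: % activation of per-cell nuclear versus cytoplasmic median beta-catenin signal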
Dynein cargo inh: blocks dynein driven cargo transport along microtubules | z-score, hits read low | AID 1381 | actives 0.47% (n = 220,000) | 3617.4 mouse cells, GR-EGFP nuclear translocation imaging; test concentration mostly 20 µM; stimulated with dexamethasone, 1 µM; stronger effect = lower value;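 active means plate z-score of nuclear minus cytoplasmic receptor signal below a set negative limit, without overly bright fluorescence or cell loss, cut at about -3.5 in these data, passing the limit was not always enough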;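 further: z-score of nuclear minus cytoplasmic ring GR-EGFP intensity difference per well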
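Schedule: 48 h induction, then 1 h compound, then 30 min agonist, 37 °C. Buffer or medium: tetracycline-free induction medium containing charcoal-stripped FBS. Reagent: 1.0 µM final dexamethasone stimulus. Evaluation: nuclear versus cytoplasmic GR-EGFP signal, averaged per well. Signal: high-content fluorescence imaging after fixation.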
Hits are given with their value; - = inactive; . = not tested or not shown; + = active, no number.

SMILES	CHOP inhibitor	Autophagy mod	L major viab	MT stabilize HCS	bCat nuc transl	Dynein cargo inh
COc1cc(/C=N/Nc2nc(N3CCCC3)nc(N3CCCC3)n2)ccc1O	-	-	97.0	-	-	-
Cc1cc(C)c(S(=O)(=O)N2CCN(c3ccc([N+](=O)[O-])c(-n4nc(C)cc4C)c3)CC2)c(C)c1	-	-	59	-	-	-
Cc1cc2c(c(SCC#N)n1)C(=O)OC2	-	-	-	-	-	-
COc1ccccc1-c1cc(-c2ccccc2)nc(SC(C(N)=O)c2ccccc2)c1C#N (centres undefined)	76	-	-	-	-	-
COc1cc(S(=O)(=O)Nc2cc(C)cc(C)c2)ccc1F	-	-	-	12.4	.	-
Cc1ccc(Cn2ccc(=O)c(OCc3c(Cl)cccc3Cl)c2C)cc1	-	-	97	-	.	-
CCN1CCN(C(=S)Nc2ccc3nc4n(c(=O)c3c2)CCCCC4)CC1	-	-	-	-	-	-
NS(=O)(=O)c1ccc(NNC(=O)c2ccc(F)cc2F)cc1	-	.	.	.	-	-
CCN1CCc2nc(NC(=O)C(c3ccccc3)c3ccccc3)sc2C1	-	-	-	-	.	-
COc1ccc(Nc2nc(C)c3ccccc3n2)cc1	-	-	-	-	-	-
COc1ccc(NC(=O)/C(C#N)=C/c2ccc3c(c2)n(C)c(=O)n3C)cc1	-	-	57.0	-	.	-
CC(C)C(c1nnnn1CC1CCCO1)N1CCN(C2CCCC2)CC1 (centres undefined)	-	-	-	-	-	-
Cc1csc(/C(=N/OC(=O)c2ccco2)C(N)=O)n1	-	.	.	.	-	-
O=C(Nc1ccc(NC(=O)C2CCCCC2)nc1)c1ccccn1	-	-	71	-	-	-
Cc1ccccc1Cc1ccc(Cl)nn1	-	-	-	-	-	-
Cc1ccc(C(=O)Nc2ccc(CN3CCCCC3)cc2)c(C)c1	-	-	74	-	-	-
Cc1ccccc1C(=O)N1CCN(c2ccc(NC(=O)c3ccco3)cc2Cl)CC1	-	-	98.5	-	.	-
CCSc1ncnc2sc(C)c(C)c12	-	+	-	-	-	-
COC(=O)CC1C(=O)NCCN1C(=O)CSc1nnnn1-c1ccc(OC)cc1 (centres undefined)	-	-	-	-	-	-
CCCNC(=O)C1CCN(S(=O)(=O)c2ccc(Br)cc2)CC1	-	-	-	-	-	-
COc1ccc(/C=N/NC(=O)CNC(=O)c2ccc(S(=O)(=O)N3CCOCC3)cc2)cc1OC	-	-	-	-	-	-
O=C(Cn1c2ccc(F)cc2c2nc3n(c(=O)c21)CCS3)Nc1ccccc1C(F)(F)F	78	-	-	-	-	-
CC1=NN(c2cccc(C(=O)O)c2)C(=O)/C1=C\C=C\c1ccco1	-	-	-	-	-	-4.61
CC(=O)Nc1ccc(CN2CCCCCCC2)cc1	-	-	-	-	-	-
CC1CC(C)(C)NC(=S)N1CCCC(=O)N1CCN(c2ccc(F)cc2)CC1 (centres undefined)	-	-	82	-	-	-
SMILES	CHOP inhibitor	Autophagy mod	L major viab	MT stabilize HCS	bCat nuc transl	Dynein cargo inh
CN(C)Cc1nc2ccccc2c(=O)n1Cc1nc(-c2cccc([N+](=O)[O-])c2)cs1	-	-	52	-	-	-
CN(Cc1ccco1)C(=O)Cn1nc(-c2ccc(Cl)cc2)ccc1=O	-	-	-	-	-	-
CN(C)c1ccc(C(=O)c2ccc(N(C)C)c3ccccc23)cc1	.	+	-	-	-	-
Cc1nn(-c2ccc(Cl)cc2)c(=O)c2c(C)noc12	-	.	.	.	-	-
CN1CCN(CC(=O)Nc2ccc(Oc3ccccc3)cc2)CC1	-	-	-	-	-	-
O=C(NC1CCCCC1)N1CCN(CCc2ccccc2)CC1	-	-	60.2	-	-	-
O=C(c1ccc(S(=O)(=O)N2CCCC2)cc1)N1CCC(CN2C(=O)c3cccc4cccc(c34)C2=O)CC1	-	.	.	.	-	-
CCOC(=O)/C(=C/c1ccc(OC(=O)c2ccncc2)cc1)C(C)=O	-	-	-	-	-	-
O=C(CSc1nnc(-c2cccnc2)o1)OC1CCCCC1	-	-	-	-	-	-
Clc1cccc(Oc2ncccn2)c1	-	-	50.3	-	-	-
CN1C(=O)CSc2ccc(NC(=O)Nc3ccccn3)cc21	-	-	-	-	.	-
COC(=O)C1CCN(C(=O)COC(=O)[C@@H]2CC(O)CN2S(=O)(=O)c2ccc3c(c2)OCCO3)CC1 (some centres undefined)	-	-	50.8	-	-	-
Cc1cccc2sc(NNC(=O)c3ccc(S(=O)(=O)N4CC(C)CC(C)C4)cc3)nc12 (centres undefined)	-	-	99.4	-	-	-
CCCOc1ccc(NC(=O)CC2C(=O)N(Cc3ccccc3)C(=S)N2Cc2cccs2)cc1 (centres undefined)	-	-	64.9	-	-	-
COc1ccc(-c2ccc(/C=C3/C(=N)N4C=CSC4=NC3=O)o2)c([N+](=O)[O-])c1	82.2	-	-	-	-	-
CCOc1cc(/C=N/NC(=O)C(C)Sc2ccccn2)ccc1O (centres undefined)	-	-	-	-	-	-
O=C(NCC(c1cccnc1)N1CCN(c2ccccc2F)CC1)OCc1ccccc1 (centres undefined)	-	-	95.6	-	.	-
C(=N\Nc1ccc2ccccc2n1)/c1ccc2c(c1)OCCO2	75.1	-	-	-	-	-
CCOC(=O)c1ccc(NC(=O)c2ccc(CN3CCOCC3)cc2)cc1	.	-	84.1	-	-	-
COC(=O)c1nnn(-c2cc(Cl)cc(Cl)c2)c1C(=O)OC	-	.	.	.	-	-
CCNc1nc(NCC)nc(N/N=C/c2ccc([N+](=O)[O-])o2)n1	-	-	98	-	-	-
COc1ccccc1N1C(=O)C2C(C(=O)c3ccccc3)=NN(c3ccccc3OC)C2C1=O (centres undefined)	-	.	.	.	-	-
C[C@@H](NCCc1ccc(O)cc1)[C@@H](O)c1ccc(O)cc1	-	.	.	.	.	.
CN(C)CCCN(C(=O)/C=C/c1cccs1)c1nc2ccc(F)cc2s1	-	-	-	-	-	-
CC1=NN(c2nc(-c3ccc(C)cc3)cs2)C(=O)C1N=Nc1ccc(C(N)=O)cc1 (centres undefined)	107	-	-	-	-	-
SMILES	CHOP inhibitor	Autophagy mod	L major viab	MT stabilize HCS	bCat nuc transl	Dynein cargo inh
O=C(Nc1ccc(N2CCN(C(=O)c3ccccc3)CC2)cc1)c1ccc([N+](=O)[O-])o1	-	-	101	15	-	-
O=S(=O)(c1ccccc1)N1CCN=C1SCc1ccc(Cl)c(Cl)c1	72	-	51	-	-	-
CCN1C(=O)C(CC(=O)Nc2c(C)cccc2C)Nc2cc(S(=O)(=O)N(C)C)ccc21 (centres undefined)	-	-	-	-	-	-
O=C(c1ccc(C(F)(F)F)cc1)C1CCCN(Cc2cccn2-c2ncccn2)C1 (centres undefined)	-	-	71	-	-	-
O=C(C1CCN(S(=O)(=O)N2CCOCC2)CC1)N1CCN(c2ccc(F)cc2)CC1	-	-	-	-	.	-
COc1ccc(NC(C)=O)cc1S(=O)(=O)Nc1ccc2c(c1)OCCO2	-	-	-	-	-	-
NC(=O)CC(NC(=O)Cc1cccc2ccccc12)c1ccc(NC2CCCCCC2)c([N+](=O)[O-])c1 (centres undefined)	96	.	.	.	-	-

Assay outcomes as filed in PubChem.
